Shown are actives, neighbours in structure and some others; about 3.1% of the full set was active somewhere.
Ecoli rRNA inh – inhibits bacterial ribosomal RNA function over humanized ribosomes; E. coli WT GFP vs humanized-ribosome RFP mutants, fluorescence, 24 h; active compounds read low; DMSO median 0, no signal -100; GFP signal change (wild-type ribosome), % (test concentration not listed); actives 1.6% (n = 350,000); AID 720706;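 active = significant combined selectivity score with lowered wild-type GFP, culture density cut under 30%, mutant RFP and density less affected; inactive = any of these conditions unmet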
SIRT5 inh – sirtuin-5 (human) deacylase inhibition; Q9NXA8; Purified SirT5, succinyl-peptide AMC, trypsin-coupled fluorescence; inhibition, % at 15 µM; actives 1.1% (n = 330,000); in the data active = inhibition above about 15%
Target sequence (Q9NXA8 whole entry, looked up): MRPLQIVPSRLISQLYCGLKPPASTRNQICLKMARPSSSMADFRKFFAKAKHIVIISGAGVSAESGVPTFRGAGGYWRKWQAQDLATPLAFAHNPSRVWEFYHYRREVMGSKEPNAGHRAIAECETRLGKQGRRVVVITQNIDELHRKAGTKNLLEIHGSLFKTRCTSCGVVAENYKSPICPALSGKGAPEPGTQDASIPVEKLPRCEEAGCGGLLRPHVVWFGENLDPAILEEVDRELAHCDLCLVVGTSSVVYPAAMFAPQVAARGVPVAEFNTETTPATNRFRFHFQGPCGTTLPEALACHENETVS
F508del corr – CFTR F508del correction in bronchial cells | CFBE cells, YFP halide quenching; stimulated with forskolin plus potentiator P3; % fluorescence drop versus neutral controls | activity (quench increase), % at 7.58 µM | actives 0.36% (n = 350,000);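 active = mean added fluorescence quench of at least 8% versus neutral control, with both replicates also reaching 8%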;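 note: cells transiently co-express mutant CFTR-F508del with the halide-sensitive YFP; corrector assay measuring rescue of mutant channel to the surface after 24 h compound exposure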
S100A4 inh HTS – S100A4-myosin IIA interaction inhibition; inhibition, % at 10.7 µM; S100A4/TAMRA-MyoIIA peptide fluorescence polarization; P26447; AID 652163; actives 0.14% (n = 360,000);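 active = mean inhibition of at least 70% across replicates, with every replicate also reaching that level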
Target sequence (P26447 whole entry, looked up): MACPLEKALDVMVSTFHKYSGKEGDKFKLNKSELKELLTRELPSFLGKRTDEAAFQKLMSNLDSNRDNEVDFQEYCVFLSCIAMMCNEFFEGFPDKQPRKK
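Material: S100A4 monomer (human). Medium: Calcium-containing HEPES buffer, pH 7.2. Probe or stimulus: labelled myosin peptide probe, 5 nM. Compound dosing: one concentration per compound. Timing: polarization read 5 min after assay mix addition, stable 5–60 min. Benchmarks: DMSO as neutral control, TFP as positive control.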
ERAP1 HTS inh – inhibitors of human ERAP1 aminopeptidase. recombinant ERAP1, Leu-AMC fluorescence, 60 min. inhibition, % at 10.7 µM. actives 0.15% (n = 340,000);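 active = mean replicate inhibition of at least 30%, or all replicates individually reaching that 30% level; inactive = mean below 30% and not every replicate reaching it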;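 note: 0% = neutral control wells and 100% = L-leucinethiol positive control wells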
Numbers without * were called inactive; nt = not tested or not shown.

SMILES | Ecoli rRNA inh | SIRT5 inh | F508del corr | S100A4 inh HTS | ERAP1 HTS inh
C/[N+]([O-])=C\CC(=O)c1ccc(-c2ccccc2)cc1 | 12 | -3 | -4 | 6 | -10
COc1cccc(NC(=O)/C=C/c2ccccc2[N+](=O)[O-])c1 | -57 | -1 | nt | 0 | -2
Cc1ccc(NS(=O)(=O)c2cccc(C(=O)N3CCCC(C)C3)c2)cc1 (stereo unspecified) | 0 | -1 | 1 | -2 | 1
Cc1nn(-c2ccccc2)c(Cl)c1/C=N/NC(=O)OC(C)(C)C | -20* | 0 | nt | 0 | 5
C[C@@H](NC(=O)C[C@H]1C=C[C@H](NC(=O)C2CC2)[C@@H](CO)O1)c1ccccc1 | 0 | 17* | -1 | 7 | -1
CCCC#Cc1ccc2c(c1)O[C@H](CN(C)C(=O)Nc1ccccc1F)[C@@H](C)CN([C@H](C)CO)S2(=O)=O | -5 | 21* | 1 | 4 | 0
COC(=O)[C@@]1(Cc2ccccc2)[C@H]2C(=O)N(C)C(=O)[C@H]2[C@H]2CN=C(SCc3ccc(C#N)cc3)N21 | -21* | -2 | 2 | 12 | 2
Cc1cc(C)n2nc(C(=O)OCC(=O)Nc3ccc(Cl)cc3)nc2n1 | 12 | nt | 1 | -10 | -2
O=C(C[C@@H]1CC[C@H]2[C@@H](COC[C@H](O)CN2Cc2ccccc2)O1)N[C@H]1CCN(Cc2ccccc2)C1 | 0 | 0 | 2 | -10 | 1
CC(C)n1c(C(=O)OCC(=O)NCc2ccc3c(c2)OCO3)cc2sccc21 | -25* | -1 | 0 | -6 | 1
Cn1cnnc1SCC(=O)NC1CCCCC1 | 10 | -1 | 0 | 2 | -1
CCN(CC)c1ccc(N=Cc2ccc([N+](=O)[O-])o2)cc1 | nt | 15* | nt | -4 | 2
Cc1ccc(NC(=S)/C(=C(\[O-])c2ccc(F)cc2)[n+]2ccccc2)cc1 | -25* | -2 | 2 | 0 | 5
Cc1cccc(NC(=O)c2ccccc2NC(=O)C2CCCCC2)c1C | 24 | 0 | 8.1* | -4 | 1
COc1ccc(-n2nc(C(=O)NCC(=O)NCCCN3CCCCCC3)c3ccccc3c2=O)cc1Cl | 10 | -5 | -1 | -3 | -1
CC(C)c1nnc(NC(=O)CSc2nc3ccccc3[nH]2)s1 | -28* | -4 | -4 | -2 | -6
CCCNC(=O)[C@@H]1[C@@H](CO)[C@@H]2Cn3c(ccc(-c4ccc(F)cc4)c3=O)[C@@H]2N1CCC | -2 | 3 | nt | 4 | 3
CN(C)S(=O)(=O)c1cccc(NC(=O)COC(=O)/C=C/c2ccc3c(c2)OCO3)c1 | -27* | -1 | 3 | -7 | 6
CC(C)c1nnc(NC(=O)C2CCCCC2)s1 | -1 | -5 | -3 | 1 | 10
COc1ccc(S(=O)(=O)N(C)C[C@@H]2OCCCC[C@H](C)Oc3ccc(NC(=O)Nc4ccc(C(F)(F)F)cc4)cc3C(=O)N([C@H](C)CO)C[C@@H]2C)cc1 | 4 | 0 | -2 | -9 | -1
C[C@H](CO)N1C[C@H](C)[C@H](CN(C)C(=O)c2ccc(F)cc2)Oc2cc(C3=CCCCC3)ccc2S1(=O)=O | 2 | 11 | 1 | 4 | 3
O=C(Nc1ccc(CN2CCOCC2)cc1)c1ccc(Cl)cc1Cl | 1 | 18* | -1 | -2 | 4
COc1ccc2c3c(n(C)c2c1)[C@H](CO)N(C(=O)NC1CCCCC1)CC31CN(C)C1 | 3 | nt | nt | nt | nt
COc1cccc(N/N=C(\C#N)S(=O)(=O)C(C)(C)C)c1 | -18 | 18* | -1 | -5 | 4
CC1(C)CC2CC(C)(CN2C(=O)c2cc(-c3ccccc3O)on2)C1 (stereo unspecified) | 6 | 16* | -5 | -4 | 0
SMILES | Ecoli rRNA inh | SIRT5 inh | F508del corr | S100A4 inh HTS | ERAP1 HTS inh
CCN1CCN(c2cc(C)c3cc(NC(=O)c4ccc(OC)c(OC)c4)ccc3n2)CC1 | 3 | -2 | 13* | -4 | 9
CCC(=O)Nc1ccc2c(c1)OC[C@@H](C)N(C(=O)c1ccc(F)cc1)C[C@@H](C)[C@@H](OC)CN(C)C2=O | 4 | 5 | 0 | 10 | nt
O=C(COc1ccccc1Cl)Nc1ccccc1C(=O)Nc1cccc(C(=O)O)c1 | -29* | 1 | 1 | -18 | -57
CCOC(=O)c1ccoc1CN1CCN(S(=O)(=O)c2ccc(C)c(C)c2)CC1 | -20* | nt | -3 | -5 | -3
Cc1ccccc1NC(=O)C(NC1CCCCC1)C(C)C (stereo unspecified) | 7 | 36* | -1 | -17 | -2
C[C@H]1CN([C@@H](C)CO)C(=O)c2cc(NC(=O)CCCCCC(=O)Nc3ccccc3N)ccc2O[C@@H]1CN(C)C(=O)Nc1cccc2ccccc12 | 7 | nt | -1 | 0 | 3
C=CCn1cc(/C=C/c2cc[n+](C)cc2)c2ccccc21 | 79 | -8 | nt | -11 | 7
CN1CCC(NC(=O)c2cc(-c3cccc(Br)c3)nc3ccccc23)CC1 | -23* | -7 | 0 | -5 | 1
C/C=C/c1ccc([C@@H]2[C@@H](CO)N[C@@H]2CN(CC(C)C)C(=O)c2ccccn2)cc1 | -4 | 18* | 5 | nt | nt
COC(=O)C1=C(C)N(Cc2ccccc2)C(=NCc2ccccc2)N[C@H]1c1cccc(F)c1 | -57 | -2 | 0 | 3 | 53*
NC(=O)COC(=O)c1cc(-c2cccs2)nn1-c1ccccc1 | 11 | nt | 0 | -1 | nt
CCCCn1c(N)c(N(CCOC)C(=O)C2CCCN(C(=O)c3ccc(Cl)cc3)C2)c(=O)[nH]c1=O (stereo unspecified) | 10 | 0 | 2 | -5 | 62*
COc1ccccc1-c1ccc2c(c1)O[C@@H](CN(C)S(=O)(=O)c1ccc(F)cc1)[C@@H](C)CN([C@H](C)CO)S2(=O)=O | -1 | 20* | 6 | -34 | -1
CCCC#Cc1cnc2c(c1)C(=O)N([C@@H](C)CO)C[C@H](C)[C@H](CN(C)S(=O)(=O)c1cn(C)cn1)O2 | 5 | nt | 3 | nt | nt
COc1ccc(-c2c(-c3ccc(O)cc3O)n[nH]c2C(F)(F)F)cc1 | -56 | -1 | 1 | -4 | nt
CCOC(=O)c1c2ccc(OCC(=O)NN)cc2n2ccccc12 | -24* | -1 | 2 | -2 | 4

Compound activity deposited in PubChem by Broad Institute.
